# In ChEMBL document CHEMBL1124793, “Comparative reactivity of 1-carba-1-dethiacephalosporins with cephalosporins” (J Med Chem, 1990):
# Tested on: Pseudomonas aeruginosa
# Assay: In vitro in vitro inhibitory activity against Pseudomonas aeruginosa X258
# Type: functional
# Summary of the method: (§1)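 Agar dilution: compounds were diluted in 0.1 M phosphate buffer, pH 7.0, and mixed at 50 °C into Mueller–Hinton agar with 1% Bacto-Supplement C. Fresh overnight cultures were diluted to about 1 × 10^4 cells/μL and spotted at 1 μL. Plates were incubated overnight at 35 °C in ambient air. MIC (μg/mL) was the lowest concentration preventing visible growth.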
row,Structure (SMILES),MIC [mg/L]
1,COC(=O)C1=C(C(=O)O)N2C(=O)[C@@H](NC(=O)Cc3cccs3)[C@H]2SC1,128

# Tested on: Providencia rettgeri
# Assay: In vitro inhibitory activity against Proteus rettgeri C24
# Type: functional
# Summary of the method: as §1
row,Structure (SMILES),MIC [mg/L]
1,CS(=O)(=O)OC1=C(C(=O)O)N2C(=O)[C@@H](NC(=O)COc3ccccc3)[C@H]2CC1,128
2,COCC1=C(C(=O)O)N2C(=O)[C@@H](NC(=O)COc3ccccc3)[C@H]2SC1,128
3,COCC1=C(C(=O)O)N2C(=O)[C@@H](NC(=O)COc3ccccc3)[C@H]2CC1,128
4,COC(=O)C1=C(C(=O)O)N2C(=O)[C@@H](NC(=O)Cc3cccs3)[C@H]2SC1,128

# Tested on: not listed separately
# Assay: Half-life is evaluated
# Type: ADME
# Summary of the method: (§2)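 Parent β-lactam loss followed by HPLC, starting at 3.9 × 10^-4–1 × 10^-3 M, at 35 °C and μ = 0.5. pH was held at 10 by a pH-stat adding NaOH. Pseudo-first-order rate constants were derived, with half-lives from these rates. Some runs were done at pH 11, and the constant was taken as 1/10 of the observed value, assuming proportionality to [OH].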
row,Structure (SMILES),half-life [h]
1,CS(=O)(=O)OC1=C(C(=O)O)N2C(=O)[C@@H](NC(=O)COc3ccccc3)[C@H]2CC1,7.79
2,COCC1=C(C(=O)O)N2C(=O)[C@@H](NC(=O)COc3ccccc3)[C@H]2SC1,1.88
3,COCC1=C(C(=O)O)N2C(=O)[C@@H](NC(=O)COc3ccccc3)[C@H]2CC1,46.5
4,COC(=O)C1=C(C(=O)O)N2C(=O)[C@@H](NC(=O)Cc3cccs3)[C@H]2SC1,0.111

# Tested on: Streptococcus pyogenes
# Assay: In vitro inhibitory activity against Streptococcus pyogenes Park
# Type: functional
# Summary of the method: as §1
row,Structure (SMILES),MIC [mg/L]
1,CS(=O)(=O)OC1=C(C(=O)O)N2C(=O)[C@@H](NC(=O)COc3ccccc3)[C@H]2CC1,0.5
2,COCC1=C(C(=O)O)N2C(=O)[C@@H](NC(=O)COc3ccccc3)[C@H]2SC1,0.12
3,COCC1=C(C(=O)O)N2C(=O)[C@@H](NC(=O)COc3ccccc3)[C@H]2CC1,0.25
4,COC(=O)C1=C(C(=O)O)N2C(=O)[C@@H](NC(=O)Cc3cccs3)[C@H]2SC1,0.03

# Tested on: Pseudomonas aeruginosa
# Assay: In vitro inhibitory activity against Pseudomonas aeruginosa X258
# Type: functional
# Summary of the method: as §1
row,Structure (SMILES),MIC [mg/L]
1,CS(=O)(=O)OC1=C(C(=O)O)N2C(=O)[C@@H](NC(=O)COc3ccccc3)[C@H]2CC1,128
2,COCC1=C(C(=O)O)N2C(=O)[C@@H](NC(=O)COc3ccccc3)[C@H]2SC1,128
3,COCC1=C(C(=O)O)N2C(=O)[C@@H](NC(=O)COc3ccccc3)[C@H]2CC1,128

# Tested on: Staphylococcus aureus
# Assay: In vitro inhibitory activity against Staphylococcus aureus X1.1
# Type: functional
# Summary of the method: as §1
row,Structure (SMILES),MIC [mg/L]
1,CS(=O)(=O)OC1=C(C(=O)O)N2C(=O)[C@@H](NC(=O)COc3ccccc3)[C@H]2CC1,0.5
2,COCC1=C(C(=O)O)N2C(=O)[C@@H](NC(=O)COc3ccccc3)[C@H]2SC1,0.25
3,COCC1=C(C(=O)O)N2C(=O)[C@@H](NC(=O)COc3ccccc3)[C@H]2CC1,0.5
4,COC(=O)C1=C(C(=O)O)N2C(=O)[C@@H](NC(=O)Cc3cccs3)[C@H]2SC1,0.5

# Tested on: Escherichia coli
# Assay: In vitro inhibitory activity against Escherichia coli EC14
# Type: functional
# Summary of the method: as §1
row,Structure (SMILES),MIC [mg/L]
1,CS(=O)(=O)OC1=C(C(=O)O)N2C(=O)[C@@H](NC(=O)COc3ccccc3)[C@H]2CC1,32
2,COCC1=C(C(=O)O)N2C(=O)[C@@H](NC(=O)COc3ccccc3)[C@H]2SC1,128
3,COCC1=C(C(=O)O)N2C(=O)[C@@H](NC(=O)COc3ccccc3)[C@H]2CC1,32
4,COC(=O)C1=C(C(=O)O)N2C(=O)[C@@H](NC(=O)Cc3cccs3)[C@H]2SC1,2

# Tested on: not listed separately
# Assay: Pseudo-first-order rate constant at pH 10, micro=0.5, 35 degrees Centigrade
# Type: ADME
# Summary of the method: as §2
row,Structure (SMILES),K [h⁻¹]
1,COCC1=C(C(=O)O)N2C(=O)[C@@H](NC(=O)COc3ccccc3)[C@H]2CC1,0.0149

# Tested on: not listed separately
# Assay: Pseudo-first-order rate constant at pH 10 and 35 degrees Centigrade
# Type: ADME
# Summary of the method: as §2
row,Structure (SMILES),K [h⁻¹]
1,CS(=O)(=O)OC1=C(C(=O)O)N2C(=O)[C@@H](NC(=O)COc3ccccc3)[C@H]2CC1,0.089
2,COCC1=C(C(=O)O)N2C(=O)[C@@H](NC(=O)COc3ccccc3)[C@H]2SC1,0.368
3,COC(=O)C1=C(C(=O)O)N2C(=O)[C@@H](NC(=O)Cc3cccs3)[C@H]2SC1,6.27

# Tested on: Haemophilus influenzae
# Assay: In vitro inhibitory activity against Haemophilus influenza C.L
# Type: functional
# Summary of the method: as §1
row,Structure (SMILES),MIC [mg/L]
1,CS(=O)(=O)OC1=C(C(=O)O)N2C(=O)[C@@H](NC(=O)COc3ccccc3)[C@H]2CC1,8
2,COCC1=C(C(=O)O)N2C(=O)[C@@H](NC(=O)COc3ccccc3)[C@H]2SC1,2
3,COCC1=C(C(=O)O)N2C(=O)[C@@H](NC(=O)COc3ccccc3)[C@H]2CC1,8
4,COC(=O)C1=C(C(=O)O)N2C(=O)[C@@H](NC(=O)Cc3cccs3)[C@H]2SC1,2

# Tested on: Enterobacter cloacae
# Assay: In vitro inhibitory activity against Enterobacter cloacae EB5
# Type: functional
# Summary of the method: as §1
row,Structure (SMILES),MIC [mg/L]
1,CS(=O)(=O)OC1=C(C(=O)O)N2C(=O)[C@@H](NC(=O)COc3ccccc3)[C@H]2CC1,128
2,COCC1=C(C(=O)O)N2C(=O)[C@@H](NC(=O)COc3ccccc3)[C@H]2SC1,128
3,COCC1=C(C(=O)O)N2C(=O)[C@@H](NC(=O)COc3ccccc3)[C@H]2CC1,128
4,COC(=O)C1=C(C(=O)O)N2C(=O)[C@@H](NC(=O)Cc3cccs3)[C@H]2SC1,128

# Tested on: Klebsiella pneumoniae
# Assay: In vitro inhibitory activity against Klebsiella X26
# Type: functional
# Summary of the method: as §1
row,Structure (SMILES),MIC [mg/L]
1,CS(=O)(=O)OC1=C(C(=O)O)N2C(=O)[C@@H](NC(=O)COc3ccccc3)[C@H]2CC1,8
2,COCC1=C(C(=O)O)N2C(=O)[C@@H](NC(=O)COc3ccccc3)[C@H]2SC1,32
3,COCC1=C(C(=O)O)N2C(=O)[C@@H](NC(=O)COc3ccccc3)[C@H]2CC1,8
4,COC(=O)C1=C(C(=O)O)N2C(=O)[C@@H](NC(=O)Cc3cccs3)[C@H]2SC1,2
